Results on 17 compounds are retold here after ChEMBL document CHEMBL1140206 (J Med Chem, 2008).

Assay [1] has as its target Neuronal acetylcholine receptor; alpha4/beta2 (Rattus norvegicus, UniProt P09483+P12390). Put plainly: Displacement of [3H]epibatidine from rat recombinant alpha4beta2 nAChR expressed in HEK293 cells. The format is cell-based. On the technique in general: Loss of bound radioactivity is the signal in a displacement assay; it reports binding, not function.
In assay [2] the target is T1, Neuronal acetylcholine receptor; alpha3/beta4 (Rattus norvegicus, UniProt P04757+P12392). The assay is described as follows: Displacement of [3H]epibatidine from rat recombinant alpha-3-beta-4 nAChR expressed in HEK293 cells. The format is cell-based.
T1 sequence (P04757 whole entry): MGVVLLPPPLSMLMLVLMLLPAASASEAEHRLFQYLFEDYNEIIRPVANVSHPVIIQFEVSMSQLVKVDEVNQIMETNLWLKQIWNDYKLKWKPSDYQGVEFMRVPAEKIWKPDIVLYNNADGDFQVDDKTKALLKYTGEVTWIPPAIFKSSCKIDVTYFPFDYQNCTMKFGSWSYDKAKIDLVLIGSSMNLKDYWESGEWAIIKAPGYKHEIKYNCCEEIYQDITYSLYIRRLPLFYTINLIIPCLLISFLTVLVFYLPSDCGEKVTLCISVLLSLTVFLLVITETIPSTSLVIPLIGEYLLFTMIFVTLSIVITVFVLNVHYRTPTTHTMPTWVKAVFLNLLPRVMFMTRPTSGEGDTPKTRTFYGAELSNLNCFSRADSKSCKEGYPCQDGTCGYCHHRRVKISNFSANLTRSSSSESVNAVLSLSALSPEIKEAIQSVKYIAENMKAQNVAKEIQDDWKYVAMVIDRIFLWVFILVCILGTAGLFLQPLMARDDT
T1 sequence (P12392 whole entry): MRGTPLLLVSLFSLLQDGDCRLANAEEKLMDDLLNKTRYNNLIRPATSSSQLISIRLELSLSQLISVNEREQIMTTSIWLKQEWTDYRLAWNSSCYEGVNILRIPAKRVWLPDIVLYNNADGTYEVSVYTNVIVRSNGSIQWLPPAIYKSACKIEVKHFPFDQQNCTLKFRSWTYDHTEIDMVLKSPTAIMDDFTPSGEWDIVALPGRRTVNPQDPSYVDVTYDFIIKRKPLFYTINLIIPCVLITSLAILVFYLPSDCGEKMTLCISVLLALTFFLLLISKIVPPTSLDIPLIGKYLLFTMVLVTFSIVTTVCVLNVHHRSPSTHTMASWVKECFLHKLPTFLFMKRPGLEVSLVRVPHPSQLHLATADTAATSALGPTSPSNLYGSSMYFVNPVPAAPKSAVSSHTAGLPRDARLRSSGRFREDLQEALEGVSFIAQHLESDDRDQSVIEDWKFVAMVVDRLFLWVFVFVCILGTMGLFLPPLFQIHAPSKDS
Assay [3] has as its target Neuronal acetylcholine receptor; alpha4/beta4 (Rattus norvegicus, UniProt P09483+P12392). Put plainly: Displacement of [3H]epibatidine from rat recombinant alpha-4-beta-4 nAChR expressed in HEK293 cells. The format is cell-based.
For assay [4], the target named is Neuronal acetylcholine receptor subunit alpha-7 (Rattus norvegicus, UniProt Q05941). The assay is described as follows: Displacement of [3H]MLA from rat alpha-7 nAChR/mouse 5HT3A chimera expressed in human tsA-201 cells.
Sequence of Neuronal acetylcholine receptor subunit alpha-7 (Rattus norvegicus, UniProt Q05941) (Q05941 23-502 limits assumed): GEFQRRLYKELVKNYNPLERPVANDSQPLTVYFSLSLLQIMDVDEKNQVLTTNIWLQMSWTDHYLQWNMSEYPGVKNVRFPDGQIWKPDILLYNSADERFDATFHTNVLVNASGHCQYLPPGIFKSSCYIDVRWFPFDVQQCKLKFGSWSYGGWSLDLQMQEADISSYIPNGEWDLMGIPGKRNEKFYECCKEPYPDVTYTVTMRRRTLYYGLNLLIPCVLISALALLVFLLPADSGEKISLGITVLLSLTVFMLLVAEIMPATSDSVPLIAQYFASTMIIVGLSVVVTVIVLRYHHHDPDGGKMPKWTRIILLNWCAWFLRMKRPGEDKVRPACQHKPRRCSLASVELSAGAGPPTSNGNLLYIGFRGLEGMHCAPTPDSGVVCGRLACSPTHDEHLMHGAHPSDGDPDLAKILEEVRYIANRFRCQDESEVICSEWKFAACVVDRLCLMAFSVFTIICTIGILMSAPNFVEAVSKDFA
In assay [5] the target is T1, Neuronal acetylcholine receptor; alpha3/beta4. The assay is described as follows: Agonist activity at rat alpha-3-beta-4 nAChR expressed in HEK293 cells by FMP assay. The format is functional, cell-based. In short, it runs like this:
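Stable HEK293 line; cells plated 16-24 h, washed, then loaded 30 min at 37 °C with FMP dye in Krebs buffer pH 7.4. Concentration-response curves used maximal responses, fitted to a Hill equation for EC50 and Rmax. Run in duplicate, at least three times.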

The target of assay [6] is Neuronal acetylcholine receptor; alpha3/beta4 (Rattus norvegicus) (UniProt P04757+P12392). The assay is described as follows: Agonist activity at rat alpha-3-beta-4 nAChR expressed in HEK293 cells by FMP assay relative to acetylcholine. The format is functional, cell-based. In short, it runs like this: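 Stable HEK293 line; cells plated 16-24 h, washed, then loaded 30 min at 37 °C with FMP dye in Krebs buffer pH 7.4. Fluorescence (ex 530/em 560 nm) was read before and up to 1 min after agonist addition. Concentration-response curves used maximal responses, fitted to a Hill equation for EC50 and Rmax. Run in duplicate, at least three times.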

For assay [7], the target named is T2, Neuronal acetylcholine receptor; alpha4/beta2 (Homo sapiens, UniProt P17787+P43681). Put plainly: Agonist activity at human alpha-4-beta-2 nAChR expressed in Xenopus oocytes by two-electrode voltage clamp technique. The format is functional, cell-based, Oocyte. In a few lines: (§1)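 Defolliculated Xenopus oocytes received 40-50 ng total cRNA of human α7, α3+β4 (1:1) or α4+β2 and were kept at 17 °C. Two-electrode clamp at -60 mV used 3 M KCl electrodes in Oocyte Ringer's pH 7.4, with 12 s agonist pulses 5 min apart at 2.5 mL/min. Peak current was normalized to saturating ACh in the same oocyte (10 mM α7; 1 mM α3β4, α4β2).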
A general note: Two-electrode voltage clamp holds a large cell at a set potential and records current.

Assay [8] addresses T3, Neuronal acetylcholine receptor; alpha3/beta4 (Homo sapiens, UniProt P30926+P32297). The assay is described as follows: Agonist activity at human alpha-3-beta-4 nAChR expressed in Xenopus oocytes by two-electrode voltage clamp technique. The format is functional, cell-based, Oocyte. In short, it runs like this: as §1
For assay [9], the target named is T4, Neuronal acetylcholine receptor subunit alpha-7 (Homo sapiens, UniProt P36544). Put plainly: Agonist activity at human alpha-7 nAChR expressed in Xenopus oocytes by two-electrode voltage clamp technique. The format is functional, cell-based, Oocyte. In a few lines: as §1
T4 sequence (P36544 whole entry): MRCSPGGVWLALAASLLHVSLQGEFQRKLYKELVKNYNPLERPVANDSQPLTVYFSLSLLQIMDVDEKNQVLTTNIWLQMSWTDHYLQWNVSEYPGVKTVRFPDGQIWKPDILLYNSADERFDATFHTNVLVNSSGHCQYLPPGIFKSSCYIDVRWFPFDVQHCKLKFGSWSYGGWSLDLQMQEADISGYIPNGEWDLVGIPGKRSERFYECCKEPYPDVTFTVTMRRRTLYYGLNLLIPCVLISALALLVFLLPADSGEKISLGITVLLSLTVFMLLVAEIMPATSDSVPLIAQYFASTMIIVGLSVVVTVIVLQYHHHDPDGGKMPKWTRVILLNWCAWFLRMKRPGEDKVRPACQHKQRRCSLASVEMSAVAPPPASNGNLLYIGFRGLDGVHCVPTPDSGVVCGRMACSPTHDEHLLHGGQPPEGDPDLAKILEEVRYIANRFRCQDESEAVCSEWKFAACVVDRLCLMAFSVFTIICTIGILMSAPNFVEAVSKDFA
Assay [10] addresses T2, Neuronal acetylcholine receptor; alpha4/beta2. The assay is described as follows: Agonist activity at human alpha-4-beta-2 nAChR expressed in Xenopus oocytes by two-electrode voltage clamp technique relative to acetylcholine. To be noted: Oocyte. The format is functional, cell-based. In a few lines: as §1
Assay [11] has as its target T3, Neuronal acetylcholine receptor; alpha3/beta4. Put plainly: Agonist activity at human alpha3beta4 nAChR expressed in Xenopus oocytes by two-electrode voltage clamp technique at 320 uM relative to acetylcholine. To be noted: Oocyte. The format is functional, cell-based. In a few lines:
as §1

Assay [12] concerns the target T4, Neuronal acetylcholine receptor subunit alpha-7. Put plainly: Agonist activity at human alpha-7 nAChR expressed in Xenopus oocytes by two-electrode voltage clamp technique at 320 uM relative to acetylcholine. The format is functional, cell-based. To be noted: Oocyte. In a few lines: as §1

T3 sequence (P30926 whole entry): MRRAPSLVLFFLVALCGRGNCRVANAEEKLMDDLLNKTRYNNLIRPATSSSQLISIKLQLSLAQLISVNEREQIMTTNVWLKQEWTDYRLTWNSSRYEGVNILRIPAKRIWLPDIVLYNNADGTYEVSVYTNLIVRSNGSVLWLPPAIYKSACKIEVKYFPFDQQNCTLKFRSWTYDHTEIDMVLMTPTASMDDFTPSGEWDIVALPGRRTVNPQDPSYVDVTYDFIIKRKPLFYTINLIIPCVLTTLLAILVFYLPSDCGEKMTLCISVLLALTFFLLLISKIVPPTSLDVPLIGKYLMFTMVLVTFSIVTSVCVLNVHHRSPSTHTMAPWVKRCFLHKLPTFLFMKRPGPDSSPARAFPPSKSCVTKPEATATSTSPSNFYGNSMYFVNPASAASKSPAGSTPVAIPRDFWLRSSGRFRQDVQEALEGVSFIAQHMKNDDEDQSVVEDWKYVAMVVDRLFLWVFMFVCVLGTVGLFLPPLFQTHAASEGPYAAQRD
T3 sequence (P32297 whole entry): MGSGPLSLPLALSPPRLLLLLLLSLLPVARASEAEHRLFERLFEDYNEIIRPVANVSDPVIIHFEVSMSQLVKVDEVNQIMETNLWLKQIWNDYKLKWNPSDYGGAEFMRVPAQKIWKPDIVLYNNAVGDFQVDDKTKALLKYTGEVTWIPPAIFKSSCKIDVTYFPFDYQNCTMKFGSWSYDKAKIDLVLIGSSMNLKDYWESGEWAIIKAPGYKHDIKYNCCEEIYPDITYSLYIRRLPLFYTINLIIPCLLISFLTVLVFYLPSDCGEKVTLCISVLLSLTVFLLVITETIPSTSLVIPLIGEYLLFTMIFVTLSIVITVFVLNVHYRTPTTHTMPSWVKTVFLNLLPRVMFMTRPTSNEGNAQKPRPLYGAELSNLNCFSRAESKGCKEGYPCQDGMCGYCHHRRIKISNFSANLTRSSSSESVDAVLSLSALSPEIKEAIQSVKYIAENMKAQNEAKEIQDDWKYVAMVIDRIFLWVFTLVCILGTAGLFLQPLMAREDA
Sequence of Neuronal acetylcholine receptor; alpha4/beta2 (Rattus norvegicus, UniProt P09483+P12390) (P09483 whole entry): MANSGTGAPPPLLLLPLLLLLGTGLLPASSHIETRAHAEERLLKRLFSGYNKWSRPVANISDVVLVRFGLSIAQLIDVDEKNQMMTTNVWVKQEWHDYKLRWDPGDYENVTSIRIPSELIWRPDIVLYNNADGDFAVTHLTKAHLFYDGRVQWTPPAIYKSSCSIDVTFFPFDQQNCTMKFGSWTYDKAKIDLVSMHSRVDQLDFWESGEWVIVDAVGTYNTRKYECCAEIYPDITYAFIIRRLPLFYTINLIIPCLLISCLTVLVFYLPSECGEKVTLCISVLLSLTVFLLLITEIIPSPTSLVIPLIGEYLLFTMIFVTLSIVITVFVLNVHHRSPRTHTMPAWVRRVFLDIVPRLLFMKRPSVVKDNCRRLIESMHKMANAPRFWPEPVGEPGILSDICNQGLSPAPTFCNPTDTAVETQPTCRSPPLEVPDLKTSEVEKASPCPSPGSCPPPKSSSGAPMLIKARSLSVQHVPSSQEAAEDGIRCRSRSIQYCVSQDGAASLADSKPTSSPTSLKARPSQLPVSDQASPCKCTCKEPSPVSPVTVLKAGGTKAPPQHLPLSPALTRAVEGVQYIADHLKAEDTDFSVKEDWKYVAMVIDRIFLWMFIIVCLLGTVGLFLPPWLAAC
Sequence of Neuronal acetylcholine receptor; alpha4/beta2 (Rattus norvegicus, UniProt P09483+P12390) (P12390 whole entry): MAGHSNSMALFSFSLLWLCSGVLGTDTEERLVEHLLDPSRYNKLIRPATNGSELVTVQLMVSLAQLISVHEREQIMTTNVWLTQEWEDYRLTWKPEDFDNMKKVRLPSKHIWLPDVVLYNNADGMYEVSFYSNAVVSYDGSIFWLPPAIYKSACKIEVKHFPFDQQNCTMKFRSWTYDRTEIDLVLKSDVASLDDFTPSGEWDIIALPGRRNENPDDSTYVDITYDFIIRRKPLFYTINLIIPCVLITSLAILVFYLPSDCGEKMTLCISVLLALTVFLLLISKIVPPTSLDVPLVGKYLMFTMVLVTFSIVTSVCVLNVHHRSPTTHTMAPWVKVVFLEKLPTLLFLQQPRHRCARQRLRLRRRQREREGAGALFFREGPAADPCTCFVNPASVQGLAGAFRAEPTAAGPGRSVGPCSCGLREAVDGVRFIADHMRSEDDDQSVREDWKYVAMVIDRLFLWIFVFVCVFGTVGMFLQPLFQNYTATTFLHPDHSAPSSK
Sequence of Neuronal acetylcholine receptor; alpha4/beta4 (P09483 whole entry): as the sequence (P09483 whole entry) above
Sequence of Neuronal acetylcholine receptor; alpha4/beta4 (P12392 whole entry): as the sequence (P12392 whole entry) above

`CC(CCOC(=O)N(C)C)N(C)C` (configuration not stated): the Ki is 0.02 µM in assay [1]; 0.42 µM in assay [2]; 0.15 µM in assay [3]; greater than 1000 µM in assay [4]; 0.0077 µM in assay [5] (read-out: Ki); 7.94 µM in assay [5] (read-out: pKi (converted)). Also, the Activity in [6] was 105%.
For `CC(C)C(=O)OCCC(C)N(C)C` (configuration not stated), the Ki in assay [1] is 0.03 µM; in assay [2], 8.5 µM; in assay [3], 0.76 µM; in assay [4], greater than 1000 µM. The EC50 in assay [5] (read-out: EC50) worked out at 24 µM. Besides, the Activity in assay [6] turned out to be 100%.
As for `CC(CCOC(=O)N1CCCC1)N(C)C` (configuration not stated), the results for the Ki in assay [1], in assay [2] and in [3] were 0.21 µM, 25 µM and 2.2 µM, respectively.
For `CC1CN(C(=O)OCCC(C)N(C)C)C1` (configuration not stated), the Ki in assay [1] was 0.0021 µM; in [2], 23 µM; in [3] it was 0.26 µM; in [4], greater than 1000 µM; in [5] (read-out: Ki), 0.048 µM; in assay [5] (read-out: pKi (converted)) it was 50.1 µM. The Activity stood at 91% in assay [6], 9.5% in [10], 12% in assay [11] and 0.9% in assay [12]. Further, the EC50 in assay [7] is 85 µM; in assay [8] (read-out: EC50), greater than 320 µM; in assay [8] (read-out: pEC50 (converted)), greater than 316 µM; in assay [9] (read-out: EC50), greater than 320 µM; in assay [9] (read-out: pEC50 (converted)) it was greater than 316 µM.
`CC(CCOC(=O)c1ccccc1)N(C)C` (configuration not stated): the Ki stood at 0.32 µM in assay [1], 100 µM in [2], 10 µM in assay [3] and 190 µM in [4].
As to `CC(CCOC(=O)N1CCC1(C)C)N(C)C` (configuration not stated), the Ki is 0.21 µM in [1]; 25 µM in assay [2]; 3.2 µM in assay [3]; 0.051 µM in assay [5] (read-out: Ki); 50.1 µM in assay [5] (read-out: pKi (converted)). In addition, the Activity in assay [6] was determined as 90%.
For `CC(CCOC(=O)C1CCC1)N(C)C` (configuration not stated), the Ki in [1] stood at 0.1 µM; in assay [2], 3.5 µM; in assay [3] it was 0.46 µM; in assay [4], 290 µM. The EC50 in [5] (read-out: EC50) came to 8.5 µM. Also, the Activity in assay [6] was found to be 85%.
Turning to `CC(=O)OCCC(C)N(C)C` (configuration not stated), the Ki in assay [1] was 0.065 µM; in assay [2], 4.1 µM; in assay [3], 0.37 µM; in assay [4], greater than 1000 µM. Besides, the EC50 in assay [5] (read-out: EC50) was determined as 23 µM. This compound also displayed an Activity in [6] of 97%.
`CC(CCOC(=O)N1CC(F)(F)C1)N(C)C` (configuration not stated): the Ki in assay [1] is 0.058 µM; in assay [3] it was 1.6 µM. In assay [6], this compound registered an Activity of 75%.
For `CC(CCOC(=O)n1cccc1)N(C)C` (configuration not stated), the Ki is 0.31 µM in assay [1]; 100 µM in assay [2]; 11 µM in [3]; greater than 1000 µM in [4]; 0.1 µM in assay [5] (read-out: Ki); 316 µM in assay [5] (read-out: pKi (converted)). In [6], this compound displayed an Activity of 27%.
Regarding `CC1CN(C(=O)OCC[C@H](C)N(C)C)C1`, the Ki in assay [1] is 0.057 µM; in assay [2] it was 100 µM; in assay [3], 7.1 µM.
For `CC(CCOC(=O)N1CCCCC1)N(C)C` (configuration not stated) the same measures were 0.091 µM, 2.6 µM and 0.35 µM.
With `CC(CCOC(=O)N1CCC1C)N(C)C` (configuration not stated), the Ki in [1] is 0.015 µM; in assay [2], 2.5 µM; in assay [3] it was 0.23 µM; in assay [4] it was greater than 1000 µM; in assay [5] (read-out: Ki) it was 0.0054 µM; in assay [5] (read-out: pKi (converted)) it was 5.01 µM. Moreover, the Activity in assay [6] is 89%.
Turning to `CC1CN(C(=O)OCC[C@@H](C)N(C)C)C1`, the Ki in assay [1] amounted to 0.00091 µM; in [2], 19 µM; in assay [3] it was 0.18 µM.
As for `CC(CCOC(=O)N1CC(C)(C)C1)N(C)C` (configuration not stated), the Ki was 0.058 µM in [1]; 300 µM in assay [2]; 0.72 µM in assay [3]; 0.3 µM in [5] (read-out: Ki); 316 µM in assay [5] (read-out: pKi (converted)). The Activity in assay [6] worked out at 43%.
As to `CC(CCOC(=O)N1CCC1)N(C)C` (configuration not stated), the Ki was 0.0051 µM in [1]; 11 µM in [2]; 0.19 µM in [3]; 0.023 µM in [5] (read-out: Ki); 25.1 µM in [5] (read-out: pKi (converted)). The Activity came to 106% in [6], 66% in assay [10] and 23% in assay [11]. Moreover, the EC50 in assay [7] was 7.1 µM; in [8] (read-out: EC50) it was greater than 320 µM; in assay [8] (read-out: pEC50 (converted)), greater than 316 µM.
As to `CC(CCOC(=O)C1CC1)N(C)C` (configuration not stated), the Ki in [1] came out at 0.0038 µM; in [2] it was 4.2 µM; in assay [3], 0.26 µM; in [4] it was 280 µM. In addition, the EC50 in assay [5] (read-out: pEC50 (converted)) was 7.94 µM. The same compound yielded an Activity in assay [6] of 105%.
